Test results as given in PubChem BioAssay AID1800 (The Scripps Research Institute Molecular Screening Center, 2009).
The whole screen tested about 290,000 compounds, of which about 1,600 (0.55%) were called active.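 The calls were made as follows: active = inhibition above the mean of all tested compounds plus 3 SD, set per campaign (cut at about 35% in these data); inactive = the rest.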 Only a selection was taken, and actives are over-represented in it overall.

tested on: Hepatitis C virus NS3 helicase; experiment: inhibitors of HCV NS3 helicase, primary screen, biochemical, Cy5 molecular beacon fluorescence (AID 1800); details: NS3 helicase DNA unwinding, at 10.9 µM, active compounds read high;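 also: 0% = DMSO wells and 100% = thioflavine S control wells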
Summary of the method: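 System: HCV NS3 helicase fragment; control set: DMSO and thioflavine S; technique: Cy5 fluorescence at 0 and 60 min, beacon hairpin quenching; reagent: beacon DNA duplex substrate plus ATP; replicates: singlicate; schedule: 1 h reaction at 25 °C, ATP-initiated; medium: MOPS buffer pH 6.5 with MgCl2, DTT, Tween20, BSA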

inhibition, active:
CS(=O)(=O)c1ccc2c(c1)SC1=NC(=O)/C(=C/c3ccco3)C(=N)N12 39.8%, CN(c1ccccc1)c1ccc(/C=c2\s/c(=C(/C#N)C(=O)C(C)(C)C)n(Cc3ccco3)c2=O)cc1 37%, COc1ccc(/C=C/C(=O)c2cc(Br)ccc(=O)c2O)cc1 45.2%, CC(=O)C1=C(O)C(=O)N(c2ccc(Br)cc2)C1c1ccc([N+](=O)[O-])cc1 (stereo not drawn) 36%, Cc1ccc(SC(CC(=O)c2ccc(C(C)(C)C)cc2)C(=O)O)cc1 (stereo not drawn) 44.4%, CCOC(=O)c1c(-c2ccccc2)oc2cc(Br)c(O)c(C=O)c12 63.8%, Cc1ccc(S(=O)(=O)NCCC(c2ccccc2)c2ccccc2)cc1C(=O)O 38.8%, COc1cccc(CNC(=O)c2nnn(CC(=O)Nc3cc(Cl)ccc3C)c2N)c1 38.7%, COc1ccccc1C1/C(=C(/O)c2ccc(OC(C)C)cc2)C(=O)C(=O)N1c1cc(C)on1 (stereo not drawn) 43.1%, c1ccc(CSc2nnc(-c3ccco3)c(-c3ccco3)n2)cc1 38.3%, COc1ccc(OCC(=O)Nc2nnc(-c3ccco3)s2)cc1 58.5%, Cc1ccc(OCC(=O)c2cc(C)n(Cc3ccco3)c2C)c([N+](=O)[O-])n1 41.5%

inhibition, inactive:
Cc1ccc(OCC(=O)Nc2nnc(-c3ccco3)s2)cc1 13.6%, Cc1cc(/C=C2/C(=N)N3C(=NC2=O)SN=C3S(C)(=O)=O)c(C)n1-c1ccccc1 20%, COc1cc(NC(=O)CCS(=O)(=O)c2ccc3c(c2)oc(=O)n3C)cc(OC)c1 3.01%, Cc1nn(CC(=O)Nc2ccc(F)cc2)c(=O)c2ccccc12 17.6%, O=C(Nc1ccccc1)c1ccco1 10.7%, Cc1cc(C(=O)CSc2nc(N)cc(=O)[nH]2)c(C)n1Cc1ccco1 22.4%, O=C(CC1C(=O)NCCN1C(=O)c1ccc([N+](=O)[O-])cc1)Nc1cccc(Cl)c1 (stereo not drawn) -5.86%, CCCCn1c(O)c(N=NC(=O)Cn2c(C(F)(F)F)nc3ccccc32)c2ccccc21 0.68%, Nc1c(Cl)cc(-c2csc(N3CCCC3c3nc4cc(Cl)c(Cl)cc4n3CCOCCO)n2)cc1Cl (stereo not drawn) -4.48%, O=C(c1cnc(Cl)c(Cl)c1)N1CCN(S(=O)(=O)c2ccc(F)cc2)CC1 5.16%, COc1ccc(-c2nn(-c3ccccc3)cc2/C=C2/SC(=S)N(CCCC(=O)O)C2=O)c(C)c1 -32.5%, Cc1ccc(OCC(=O)Nc2ccccc2Sc2ccc(Cl)cc2)c([N+](=O)[O-])n1 -5.04%, O=C(NC1CCCC1)c1cc(-c2ccccc2)on1 -12.1%, Cn1ncc2c(N3CCCCC3)nc(NCCCO)nc21 5.11%, O=C(NCc1ccccn1)c1ccc2nc(-c3ccco3)c(-c3ccco3)nc2c1 31.3%, Cc1cccc(CCNS(=O)(=O)c2ccc3c(c2)NC(=O)CO3)c1 -2.06%, COc1ccc(OC)c(-n2nnnc2SCC(=O)Nc2cc(C)ccc2OC)c1 -1.59%, Cc1cccc(NC(=O)c2sc3nc(N4CCOCC4)c4c(c3c2N)CCCC4)c1 18.7%, CCOCCCN(C)C1CCN(C(=O)c2oc3ccccc3c2NC(=O)COc2cccc(C)c2)CC1 -20.2%, COC1=C/C(=C/c2c(N)n3nc(CC(=O)N4CCOCC4)sc3nc2=O)C=CC1=O 13.6%, COc1ccc(C(=O)/C=C/c2ccc(OC3CSC3)cc2)cc1 -2.94%, CCOC(=O)C1=C(O)/C(=C/c2ccc(OCC(=O)Nc3ccc(C)cc3)cc2)N=C1C 8.39%, CC(=O)c1ccc(N2CCN(S(=O)(=O)c3ccc4c(c3)CC(=O)N4C)CC2)cc1 26.3%, CCCCOC(=O)Nc1nnc(CC(=O)NCc2ccccc2)s1 8.31%, Cc1ccc2nc(N3C(=O)C(O)=C(C(=O)c4ccco4)C3c3cccc(O)c3)sc2c1 (stereo not drawn) 25.4%, CCc1nnc(NC(=O)/C=C/c2ccc(C)o2)s1 8.82%, Cc1nc2nc(SCC(=O)NCc3ccco3)nn2c(C)c1Cc1ccccc1 2.25%, CSc1nc2ccccc2c(=O)n1Cc1ccc(F)cc1 -9.76%, COc1ccc(-n2ncc3c(SCC(=O)NNC(C)=O)ncnc32)cc1 5.53%, O=C(C[C@H]1C(=O)N(c2ccc(F)c(F)c2)C[C@@H]1Cc1ccccc1)Nc1ccccc1 -4.71%, Cc1cccc(NC(=O)c2ccc3c(=O)n(CC4CCCO4)c(=S)[nH]c3c2)c1 (stereo not drawn) -9.4%, COc1ccc(C(=O)N(C)CC(O)c2ccccc2)cc1OC1CCN(C(C)=O)CC1 (stereo not drawn) 32.3%, COC(=O)c1c(C)[nH]c(C(=O)NCCc2ccc(S(N)(=O)=O)cc2)c1C -6.64%, Cc1nc2ccccc2c(=O)n1NC(=O)c1ccc(Cl)c([N+](=O)[O-])c1 -12.7%, COc1ccc(C2=NN(C(C)=O)C(c3ccccc3)C2)cc1 (stereo not drawn) -3.52%, COc1ccc(C)cc1NC(=O)NCCCCc1ccccc1 2.02%, CS(=O)(=O)N1CCc2cc(C(=O)Nc3ccccc3Br)ccc21 5.96%, COc1ccccc1CCCNC(=O)C1CCC(=O)N(CCN2CCOCC2)C1 (stereo not drawn) 7.14%, COc1cccc(C2Nc3cccc4cccc(c34)N2)c1 -11.8%, O=C(N/N=C/c1cc(Cl)cc([N+](=O)[O-])c1O)C(O)(c1ccccc1)c1ccccc1 24.1%, COc1ccc2oc(C(=O)NCC(Cc3ccccc3)N(C)C)c(C)c2c1 (stereo not drawn) -39.7%, Cc1ccc(N=Cc2c(O)cc(C)oc2=O)c(C)c1 -4.71%, CCOC(=O)c1c(-c2ccccc2)oc2cc(Br)c(O)cc12 -8.03%, COc1cc2c(cc1OC)CN(CC(=O)Nc1ccc(F)cc1)CC2 -2.51%, COC(=O)c1cc(S(=O)(=O)N2CCC(C(N)=O)CC2)oc1C 4.32%, Fc1cccc(Cl)c1CSc1ccc(-c2ccco2)nn1 5.94%
